For series [1], the system named is MDA-MB-231. Put plainly: Induction of opsonization in human MDA-MB-231 cells assessed as increase in recruitment of anti-DNP antibody to cell surface at 1 uM measured after 5 to 10 mins at pH 6 to 7.4 by AlexaFluor-488-conjugated anti-DNP antibody based flow cytometry. The format is functional. In a few lines: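 Conjugate pre-incubated 1 h RT at 20 μM in 5 mM sodium phosphate pH 9.0, diluted, then pH adjusted with citrate buffer. MDA-MB-231 (350000 cells, suspension) exposed to 1 μM for 5 or 10 min, 37 °C, pH 7.4 or 6.0, washed, stained with 25 μg/mL anti-DNP-A488 30 min at 4 °C, PFA-fixed. Flow cytometry, ≥3000 events; fold over pH 7.4 antibody-only cells.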
(Flow cytometry measures light scatter and fluorescence of single cells or particles in a stream.)

The subject of series [2] is Lipid bilayer. Put plainly: Binding affinity to POPC large unilamellar vesicle at 1:300 ratio measured after 30 mins at pH 5 to 7.4 by circular dichroism spectroscopic analysis. In outline:
(§1)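 Peptide (20 μM stock in 5 mM sodium phosphate pH 8.0; 7 μM final) mixed with POPC LUVs (extruded, 100 nm pores) at 1:300, pH lowered with HCl, 30 min RT. Far-UV CD 260–200 nm in 0.1 cm cuvette, ≥5 scans averaged, liposome spectrum subtracted; expressed as mean residue molar ellipticity.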
On the technique in general: Circular dichroism is the unequal absorption of left and right circularly polarised light.

Series [3] can be described thus: Drug internalization in human MDA-MB-231 cells assessed as increase in fluorescence at 1 uM measured after 30 mins at pH 6 to 7.4 in presence of FITC-labeled anti-human IgG by flow cytometric method. The format is ADME, cell-based. The note with it: mda-mb-231, pH 6, 0.5 h. In a few lines:
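Control for specificity: MDA-MB-231 treated with 1 μM conjugate at pH 7.4 or 6.0 (5–10 min, 37 °C), washed, then incubated ± 25 μg/mL FITC anti-human IgG in PBS/10% FBS, 30 min at 4 °C, fixed, read by flow cytometry.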

Series [4] deals with MDA-MB-231. Put plainly: Induction of opsonization in human MDA-MB-231 cells assessed as increase in recruitment of anti-FITC antibody to cell surface at 1 uM measured after 5 to 10 mins at pH 6 to 7.4 by Alexa Fluor 647 conjugated anti-FITC antibody based flow cytometry. The format is functional. In outline: (§2)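 Cells in suspension (350000 MDA-MB-231) given 1 μM pH-adjusted conjugate for 5 or 10 min at 37 °C, pH 7.4 or 6.0, washed, then Alexa Fluor 647 anti-FITC mouse mAb in PBS/10% FBS 30 min at 4 °C, PFA-fixed. Flow cytometry, ≥3000 events; fold over pH 7.4 antibody-only cells; mean ± SEM, n = 3.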

The test system of series [5] is Lipid bilayer. In words: Binding affinity to POPC large unilamellar vesicle at 1:300 ratio measured after 30 mins at pH 5 by circular dichroism spectroscopic analysis. In outline: as §1
Series [6] deals with Lipid bilayer. In words: Binding affinity to POPC large unilamellar vesicle at 1:300 ratio measured after 30 mins at pH 5 to 7.4 by tryptophan fluorescence spectroscopic analysis. In a few lines:
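Peptide (7 μM final, from 20 μM stock in 5 mM sodium phosphate pH 8.0) with extruded 100 nm POPC LUVs at 1:300; pH set with HCl, 30 min RT before tryptophan emission spectra were recorded.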

Series [7] has as its system MDA-MB-231. In words: Induction of opsonization in human MDA-MB-231 cells assessed as increase in recruitment of anti-FITC antibody to cell surface at 1 uM measured after 5 to 10 mins at pH 6 by Alexa Fluor 647 conjugated anti-FITC antibody based flow cytometry relative to pH 7.4. The format is functional. In outline: as §2

Molecules are shown by their SMILES. Active and inactive are the calls of the source. No cut-off for these calls is given here. Square brackets hold non-standard residues; d marks the D form. Peptide text beside a SMILES is read from it. * marks the point of attachment. Dnp = O=[N+]([O-])c1ccc(*)c([N+](=O)[O-])c1; Gla = N[C@@H](CC(C(=O)O)C(=O)O)C(=O)O; Aad = N[C@@H](CCCC(=O)O)C(=O)O

On to `CC[C@H](C)[C@H](NC(=O)[C@@H]1CCCN1C(=O)[C@H](CC(N)=O)NC(=O)[C@H](CCC(N)=O)NC(=O)[C@H](CCC(=O)O)NC(=O)[C@@H](N)CCCCNc1ccc([N+](=O)[O-])cc1[N+](=O)[O-])C(=O)N[C@@H](Cc1ccc(O)cc1)C(=O)N[C@@H](Cc1c[nH]c2ccccc12)C(=O)N[C@@H](C)C(=O)N[C@@H](CCCNC(=N)N)C(=O)N[C@@H](Cc1ccc(O)cc1)C(=O)N[C@@H](C)C(=O)N[C@@H](CC(C(=O)O)C(=O)O)C(=O)N[C@@H](Cc1c[nH]c2ccccc12)C(=O)N[C@@H](CC(C)C)C(=O)N[C@@H](Cc1ccccc1)C(=O)N[C@H](C(=O)N[C@H](C(=O)N1CCC[C@H]1C(=O)N[C@@H](CC(C)C)C(=O)N[C@@H](CC(C)C)C(=O)N[C@@H](CC(C)C)C(=O)N[C@@H](CC(C)C)C(=O)N[C@@H](CCCC(=O)O)C(=O)N[C@@H](CC(C)C)C(=O)N[C@@H](C)C(=O)N[C@@H](CC(C)C)C(=O)N[C@@H](CC(C)C)C(=O)N[C@H](C(=O)N[C@@H](CC(=O)O)C(=O)N[C@@H](C)C(=O)N[C@@H](CC(=O)O)C(=O)N[C@@H](CCC(=O)O)C(=O)NCC(=O)N[C@H](C(=O)NCC(N)=O)[C@@H](C)O)C(C)C)[C@@H](C)O)[C@@H](C)O` (H-K(Dnp)EQNPIYWARYA[Gla]WLFTTPLLLL[Aad]LALLVDADEGTG-NH2), for which the result in the series on MDA-MB-231 [1] and in the series with Lipid bilayer [2] was Active. Moreover, the Drug uptake entry in series [3] is listed as “Not Active”.

Regarding `CC[C@H](C)[C@H](NC(=O)[C@@H]1CCCN1C(=O)[C@H](CC(N)=O)NC(=O)[C@H](CCC(N)=O)NC(=O)[C@H](CCC(=O)O)NC(=O)[C@@H](N)CCCCNc1ccc([N+](=O)[O-])cc1[N+](=O)[O-])C(=O)N[C@@H](Cc1ccc(O)cc1)C(=O)N[C@@H](Cc1c[nH]c2ccccc12)C(=O)N[C@@H](C)C(=O)N[C@@H](CCCNC(=N)N)C(=O)N[C@@H](Cc1ccc(O)cc1)C(=O)N[C@@H](C)C(=O)N[C@@H](CC(=O)O)C(=O)N[C@@H](Cc1c[nH]c2ccccc12)C(=O)N[C@@H](CC(C)C)C(=O)N[C@@H](Cc1ccccc1)C(=O)N[C@H](C(=O)N[C@H](C(=O)N1CCC[C@H]1C(=O)N[C@@H](CC(C)C)C(=O)N[C@@H](CC(C)C)C(=O)N[C@@H](CC(C)C)C(=O)N[C@@H](CC(C)C)C(=O)N[C@@H](CC(=O)O)C(=O)N[C@@H](CC(C)C)C(=O)N[C@@H](C)C(=O)N[C@@H](CC(C)C)C(=O)N[C@@H](CC(C)C)C(=O)N[C@H](C(=O)N[C@@H](CC(=O)O)C(=O)N[C@@H](C)C(=O)N[C@@H](CC(=O)O)C(=O)N[C@@H](CCC(=O)O)C(=O)NCC(=O)N[C@H](C(=O)NCC(N)=O)[C@@H](C)O)C(C)C)[C@@H](C)O)[C@@H](C)O` (H-K(Dnp)EQNPIYWARYADWLFTTPLLLLDLALLVDADEGTG-NH2), the result in the series on MDA-MB-231 [1] and with Lipid bilayer [2] was Active. Also, the Drug uptake entry in series [3] is “Not Active”.

For the molecule `CC[C@H](C)[C@H](NC(=O)[C@@H]1CCCN1C(=O)[C@H](CC(N)=O)NC(=O)[C@H](CCC(N)=O)NC(=O)[C@H](CCC(=O)O)NC(=O)[C@H](CSC1CC(=O)N(CCC(=O)NOCCOCCOCCOCCOCCOCCOCCOCCOCCOCCOCCOCCOCCOCCOCCOCCOCCOCCOCCOCCOCCOCCOCCOCCC(=O)NCCCNC(=O)c2ccc(-c3c4ccc(=O)cc-4oc4cc(O)ccc34)c(C(=O)O)c2)C1=O)NCC(N)=O)C(=O)N[C@@H](Cc1ccc(O)cc1)C(=O)N[C@@H](Cc1c[nH]c2ccccc12)C(=O)N[C@@H](C)C(=O)N[C@@H](CCCNC(=N)N)C(=O)N[C@@H](Cc1ccc(O)cc1)C(=O)N[C@@H](C)C(=O)N[C@@H](CC(=O)O)C(=O)N[C@@H](Cc1c[nH]c2ccccc12)C(=O)N[C@@H](CC(C)C)C(=O)N[C@@H](Cc1ccccc1)C(=O)N[C@H](C(=O)N[C@H](C(=O)N1CCC[C@H]1C(=O)N[C@@H](CC(C)C)C(=O)N[C@@H](CC(C)C)C(=O)N[C@@H](CC(C)C)C(=O)N[C@@H](CC(C)C)C(=O)N[C@@H](CC(=O)O)C(=O)N[C@@H](CC(C)C)C(=O)N[C@@H](C)C(=O)N[C@@H](CC(C)C)C(=O)N[C@@H](CC(C)C)C(=O)N[C@H](C(=O)N[C@@H](CC(=O)O)C(=O)N[C@@H](C)C(=O)N[C@@H](CC(=O)O)C(=O)N[C@@H](CCC(=O)O)C(=O)NCC(=O)N[C@H](C(=O)NCC(N)=O)[C@@H](C)O)C(C)C)[C@@H](C)O)[C@@H](C)O` (some centres undefined), the result in the series on MDA-MB-231 [4], with Lipid bilayer [5] and in the series on Lipid bilayer [6] was Active.

`CC[C@H](C)[C@H](NC(=O)[C@@H]1CCCN1C(=O)[C@H](CC(N)=O)NC(=O)[C@H](CCC(N)=O)NC(=O)[C@H](CCC(=O)O)NC(=O)[C@H](CSC1CC(=O)N(CCC(=O)NOCCOCCOCCOCCOCCOCCOCCOCCOCCOCCOCCOCCC(=O)NCCCNC(=O)c2ccc(-c3c4ccc(=O)cc-4oc4cc(O)ccc34)c(C(=O)O)c2)C1=O)NCC(N)=O)C(=O)N[C@@H](Cc1ccc(O)cc1)C(=O)N[C@@H](Cc1c[nH]c2ccccc12)C(=O)N[C@@H](C)C(=O)N[C@@H](CCCNC(=N)N)C(=O)N[C@@H](Cc1ccc(O)cc1)C(=O)N[C@@H](C)C(=O)N[C@@H](CC(=O)O)C(=O)N[C@@H](Cc1c[nH]c2ccccc12)C(=O)N[C@@H](CC(C)C)C(=O)N[C@@H](Cc1ccccc1)C(=O)N[C@H](C(=O)N[C@H](C(=O)N1CCC[C@H]1C(=O)N[C@@H](CC(C)C)C(=O)N[C@@H](CC(C)C)C(=O)N[C@@H](CC(C)C)C(=O)N[C@@H](CC(C)C)C(=O)N[C@@H](CCC(=O)O)C(=O)N[C@@H](CC(C)C)C(=O)N[C@@H](C)C(=O)N[C@@H](CC(C)C)C(=O)N[C@@H](CC(C)C)C(=O)N[C@H](C(=O)N[C@@H](CC(=O)O)C(=O)N[C@@H](C)C(=O)N[C@@H](CC(=O)O)C(=O)N[C@@H](CCC(=O)O)C(=O)NCC(=O)N[C@H](C(=O)NCC(N)=O)[C@@H](C)O)C(C)C)[C@@H](C)O)[C@@H](C)O` (some centres undefined): the outcome with MDA-MB-231 [4] and with Lipid bilayer [6] was Active. Besides, the “fold change (FC)” value in the series with MDA-MB-231 [7] is given as 2.9.

In the case of `CC[C@H](C)[C@H](NC(=O)[C@@H]1CCCN1C(=O)[C@H](CC(N)=O)NC(=O)[C@H](CCC(N)=O)NC(=O)[C@H](CCC(=O)O)NC(=O)[C@H](CSC1CC(=O)N(CCC(=O)NOCCOCCOCCOCCOCCOCCC(=O)NCCCNC(=O)c2ccc(-c3c4ccc(=O)cc-4oc4cc(O)ccc34)c(C(=O)O)c2)C1=O)NCC(N)=O)C(=O)N[C@@H](Cc1ccc(O)cc1)C(=O)N[C@@H](Cc1c[nH]c2ccccc12)C(=O)N[C@@H](C)C(=O)N[C@@H](CCCNC(=N)N)C(=O)N[C@@H](Cc1ccc(O)cc1)C(=O)N[C@@H](C)C(=O)N[C@@H](CC(=O)O)C(=O)N[C@@H](Cc1c[nH]c2ccccc12)C(=O)N[C@@H](CC(C)C)C(=O)N[C@@H](Cc1ccccc1)C(=O)N[C@H](C(=O)N[C@H](C(=O)N1CCC[C@H]1C(=O)N[C@@H](CC(C)C)C(=O)N[C@@H](CC(C)C)C(=O)N[C@@H](CC(C)C)C(=O)N[C@@H](CC(C)C)C(=O)N[C@@H](CC(=O)O)C(=O)N[C@@H](CC(C)C)C(=O)N[C@@H](C)C(=O)N[C@@H](CC(C)C)C(=O)N[C@@H](CC(C)C)C(=O)N[C@H](C(=O)N[C@@H](CC(=O)O)C(=O)N[C@@H](C)C(=O)N[C@@H](CC(=O)O)C(=O)N[C@@H](CCC(=O)O)C(=O)NCC(=O)N[C@H](C(=O)NCC(N)=O)[C@@H](C)O)C(C)C)[C@@H](C)O)[C@@H](C)O` (some centres undefined), the outcome in the series with MDA-MB-231 [4] and with Lipid bilayer [6] was Active.

(Values after ChEMBL document CHEMBL4354869, “pH-Dependent Grafting of Cancer Cells with Antigenic Epitopes Promotes Selective Antibody-Mediated Cytotoxicity” (J Med Chem, 2020).)
